XBP1 UPR activ = activators of adaptive XBP1 UPR arm, primary screen, cell-based, CHO-XBP1 luciferase reporter, luminescence, uHTS; activation, % at 20 µM; IRE1-XBP1 UPR activation; percent of tunicamycin response, DMSO as zero; hit rate 0.33% among 330,000; AID 463104, 2010;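 active = versus positive control, 20 µM dose yields 30% or more activation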;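 also: 100% = tunicamycin at 10 µg/mL and 0% = DMSO only wells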
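Signal: luciferase luminescence; Assay system: CHO-XBP1 luciferase reporter cells; Amount: one thousand reporter cells per well; Dosing: 20 µM single concentration, DMSO 1%; Benchmarks: high control tunicamycin 10 µg/mL final, low control DMSO vehicle only; Schedule: 6 h compound exposure at 37 °C, 5% CO2; Evaluation: percent activation relative to tunicamycin reference.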
UPR CHOP act = activators of apoptotic CHOP UPR arm, primary screen, cell-based, CHO-CHOP luciferase reporter, luminescence, uHTS; UPR activation; percent of tunicamycin response over DMSO baseline; activation, % at 10 µM; hit rate 0.34% among 330,000;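 active = at 10 µM dose, activation of 40% or more, normalized to positive control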;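 also: 100% = tunicamycin at 10 µg/mL and 0% = DMSO alone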
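System: CHO CHOP reporter cells. Amount: 500 cells per well. Buffer or medium: F12 medium, 10% FBS. Compound dosing: one dose, 10 µM in 0.5% DMSO. Incubation: 6 h compound exposure at 37 °C after overnight seeding. Technique: Steady-Glo luciferase luminescence. Benchmarks: tunicamycin and DMSO controls.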
Lipid droplet = inhibitors of hepatocyte lipid droplet formation, primary screen, imaging, high-throughput imaging, BODIPY stain; AML12 mouse hepatocytes, oleate lipid droplets; inhibition, % at 6.5 µM; hit rate 0.4% among 240,000; AID 1656, 2009;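 active = lipid droplet intensity inhibited by at least 50%, with more than 500 cells counted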
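Material – AML12 mouse liver cells · Also added – oleate loading, 100 µM · Compound dosing – 6.5 µM single-point dosing · Times – overnight treatment with compound plus oleate · Measured by – fluorescence imaging, 20x objective, two fields per well · Read-out – percent inhibition of filter-corrected integrated lipid droplet intensity per well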
CHOP inh = inhibitors of CHOP promoter induction, primary screen, cell-based, unfolded protein response, luciferase reporter | inhibition, % at 10 µM | AID 2732, 2010 | hit rate 3.8% among 220,000 | CHO-K1 CHOP-promoter luciferase, tunicamycin-induced, 15-18 h;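 active = compounds that reduced the stress-induced luciferase reporter signal by more than about 70% of percent inhibition, limit read from the data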;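 also: 0% = tunicamycin plus vehicle and 100% = wells without tunicamycin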
ANO1 block = TMEM16A chloride channel inhibitors, primary screen, cell-based, HTS; Anoctamin-1 (Mus musculus), Q8BHY3; normalized B-score (activity score, 25-100; higher = stronger inhibition) at 10 µM; HEK293 TMEM16A/YFP iodide influx fluorescence, ionomycin; hit rate 1.2% among 310,000;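 active = ratio plate-corrected score three or more library SD toward inhibition, starting fluorescence score within five deviations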;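 also: score derived from kinetic fluorescence span divided by baseline fluorescence per well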
ANO1 activ = TMEM16A chloride channel activators or potentiators, primary screen, cell-based, HTS; HEK293 TMEM16A/YFP-H148Q/I152L, iodide quench fluorescence; stronger effect = lower value; B-score at 10 µM; hit rate 0.3% among 340,000;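 active = fluorescence-ratio B-score plate-corrected deviation score at least 3 library SD below zero, with starting fluorescence score within 5 deviations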;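 also: channel opened by trigger with iodide after compound preincubation; score built on the fluorescence ratio of max minus min over baseline; more negative score means more quench and so TMEM16A activation or potentiation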
TMEM16A reconf = TMEM16A chloride channel inhibitors, confirmation, cell-based, re-confirmation; shares compounds with ANO1 block; AID 652189, 2013; HEK293 TMEM16A/YFP-H148Q, iodide quench fluorescence; ionomycin added to raise cell calcium; hit rate 39% among 2,300; inhibition, % at 10 µM;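 active = mean duplicate percent inhibition, scaled so buffer wells are 0 and the reference blocker 100, over three buffer SD above buffer mean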
TMEM16A Ca cntr = calcium mobilization in TMEM16A/YFP HEK293 cells, confirmation, counter-screen for TMEM16A inhibitor project; shares compounds with ANO1 block; Fluo4 calcium mobilization; calcium response (% of ionomycin), % at 10 µM; hit rate 2% among 2,300;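 active = duplicate-averaged calcium signal over 20% of the ionomycin maximum, relative to buffer baseline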;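 also: each well's signal is peak minus trough fluorescence divided by its pre-addition baseline; 0% = buffer wells and 100% = ionomycin wells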
YFP-HEK293 quench = iodide YFP quench changes in parental YFP-HEK293, counter-screen for TMEM16A inhibitor project, cell-based; shares compounds with ANO1 block; ionomycin; YFP ratio F(max-min)/F0 at 10 µM; 2,300 tested, under 10 active;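 active = yellow fluorescent protein signal ratio exceeding the buffer control mean by over 5 SD of those controls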;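 also: ratio is mean of duplicate wells from kinetic YFP trace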
ClC-1 rat inh = ClC-1 chloride channel inhibition, selectivity assay for TMEM16A inhibitor project, cell-based, voltage-dependent ClC-1; shares compounds with ANO1 block; 2,300 tested, under 10 active; ratio percent, % at 10 µM; AID 652236, 2013; CHO ClC-1-YFP, iodide influx fluorescence quench; iodide control reads 0, buffer control 100;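 active = duplicate-mean ratio percent above the mean of iodide-only control wells, which defines zero, plus 5 of their SD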;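 also: higher percent means stronger block of ClC-1 iodide influx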
Target sequence (P35524 whole entry, looked up): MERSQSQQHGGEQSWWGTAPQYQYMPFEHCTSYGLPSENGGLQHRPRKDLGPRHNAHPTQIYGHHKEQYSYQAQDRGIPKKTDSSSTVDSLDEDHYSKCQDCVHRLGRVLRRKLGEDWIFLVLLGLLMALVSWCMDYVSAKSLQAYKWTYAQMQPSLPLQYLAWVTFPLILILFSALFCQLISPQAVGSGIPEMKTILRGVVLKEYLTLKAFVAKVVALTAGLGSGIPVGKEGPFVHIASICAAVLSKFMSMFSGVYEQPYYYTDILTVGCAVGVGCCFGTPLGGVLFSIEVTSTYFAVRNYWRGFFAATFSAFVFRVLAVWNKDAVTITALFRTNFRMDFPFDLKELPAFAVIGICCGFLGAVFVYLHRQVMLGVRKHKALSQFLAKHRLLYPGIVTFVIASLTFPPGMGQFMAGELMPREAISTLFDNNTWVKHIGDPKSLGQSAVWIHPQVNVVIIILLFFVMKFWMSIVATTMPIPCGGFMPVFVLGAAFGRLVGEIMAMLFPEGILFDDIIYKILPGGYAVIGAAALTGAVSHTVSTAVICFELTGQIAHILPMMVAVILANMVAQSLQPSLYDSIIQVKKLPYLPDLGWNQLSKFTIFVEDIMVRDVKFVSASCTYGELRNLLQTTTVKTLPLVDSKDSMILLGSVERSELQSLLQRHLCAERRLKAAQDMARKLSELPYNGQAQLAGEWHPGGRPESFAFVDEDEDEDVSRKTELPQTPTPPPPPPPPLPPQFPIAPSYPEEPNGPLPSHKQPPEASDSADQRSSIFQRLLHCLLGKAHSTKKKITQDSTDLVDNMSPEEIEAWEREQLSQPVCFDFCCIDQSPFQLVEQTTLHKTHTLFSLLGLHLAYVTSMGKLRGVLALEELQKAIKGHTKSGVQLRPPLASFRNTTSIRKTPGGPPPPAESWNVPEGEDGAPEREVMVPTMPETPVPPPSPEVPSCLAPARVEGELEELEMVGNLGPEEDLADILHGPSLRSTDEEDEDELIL
Starred values were filed as active, the others as inactive; i = inactive; / = no result given; ! = not confirmed by another sample. Most compounds without a hit are left out; they make up all but 4.2% or so of the library.

SMILES | XBP1 UPR activ | UPR CHOP act | Lipid droplet | CHOP inh | ANO1 block | ANO1 activ | TMEM16A reconf | TMEM16A Ca cntr | YFP-HEK293 quench | ClC-1 rat inh
COc1c(C)cc(Br)cc1C(=O)Nc1ccc(Cc2ccncc2)cc1 | 1.0 | -1.4 | 5.4 | 45.2 | 100* | i | i | i | -0.902 | -9.5
COc1ccc(C(=O)COc2ccccc2C(=O)Nc2ccccc2)cc1 | -2.4 | 3.6 | / | 1.7 | i | i | / | / | / | /
CCCCCCc1cc2cc(S(=O)(=O)c3ccc(Cl)cc3)c(=O)oc2cc1O | -3.9 | 1.6 | -43.5 | 68.9 | i | i | / | / | / | /
N#Cc1ccc(-c2ccccc2)nc1SCC(=O)c1cccc(Cl)c1 | -0.9 | 0.4 | / | 22.6 | i | i | / | / | / | /
Cc1nc2ccc3nc(NC(=O)c4ccc5c(c4)OCCO5)sc3c2s1 | -3.7 | 4.2 | / | -50.6 | i | i | / | / | / | /
O=C1C(=O)N(CCCN2CCOCC2)C(c2ccc([N+](=O)[O-])cc2)/C1=C(/O)c1ccc2c(c1)OCO2 (stereo not given) | -5.1 | 0.2 | -1.7 | / | i | i | / | / | / | /
S=C(NCCSCc1ccc(Cl)cc1Cl)Nc1ccccc1 | -1.0 | -1.7 | / | 81.0* | 100* | i | 23.0%* | i | -0.957 | -19.0
CC(C)Cn1c(N)c(C(=O)COC(=O)CCc2nc3ccccc3s2)c(=O)n(C)c1=O | -1.9 | 3.3 | -7.8 | 41.4 | 100* | i | 21.0%* | i | -0.798 | -17.5
CCC1=CC(c2ccccc2)n2ncnc2N1 (stereo not given) | -2.0 | 0.7 | / | / | i | i | / | / | / | /
O=C(Nc1cccc(Cl)c1)Nc1cccc(Cl)c1 | 5.2 | 15.9 | 2.4 | 16.0 | i | i | / | / | / | /
O=C(O)[C@H](Cc1ccccc1)N1C(=O)c2ccncc2C1=O | -2.0 | 1.1 | / | 38.2 | 100* | i | i | i | -0.943 | -16.0
CC1CC(C)CN(C(=O)/C(=C\c2ccccc2)c2ccccc2)C1 (stereo not given) | -1.7 | 1.2 | -45.5 | 68.2 | i | i | / | / | / | /
C=CCc1cc(OC)ccc1OCC(O)CN1CCN(c2ccc(OC)cc2)CC1 (stereo not given) | 0.9 | -1.0 | -13.4 | 37.5 | 25*! | i | i | i | -1.21 | -14.5
COc1cccc(CNC(=O)C2Cc3ccccc3CN2C(C)=O)c1 (stereo not given) | -3.0 | -1.0 | -7.4 | / | i | i | / | / | / | /
CCn1c(=O)c([N+](=O)[O-])c(N2CCSCC2)c2ccccc21 | -2.2 | -0.4 | -8.1 | 36.8 | 25* | i | i | i | -0.849 | -7.5
CN(CC(=O)Nc1ccccc1Cl)CC(=O)N(C)c1c(N)n(Cc2ccccc2)c(=O)[nH]c1=O | -2.6 | -0.5 | / | / | / | i | / | / | / | /
Cc1sc2ncn(CC(=O)NCCCC(=O)N3CCC(C(N)=O)CC3)c(=O)c2c1C | 2.6 | 1.4 | -6.1 | / | i | i | / | / | / | /
